For test [1], the system named is Mycobacterium tuberculosis. Description: Induction of nitrous acid production in NRP2 phase Mycobacterium bovis BCG assessed as ratio of Vmax to Km under hypoxic non replicating condition. Format: functional, variant bovis BCG. The essentials:
(§1)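 NO release measured inside BCG cells preloaded with the NO-specific fluorescent probe DAF-FM diacetate and then treated with compound. Fluorescence (RFU) followed over time. Rate expressed as apparent Vmax/Km, i.e. RFU per hour divided by an intracellularly measured Km (RFU hr–1 μM–1).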

Test [2] relates to Mycobacterium tuberculosis. Description: Induction of nitrous acid production in NRP2 phase Mycobacterium bovis BCG at 1.85 uM to 100 uM after 2 days under hypoxic non replicating condition in presence of DAF-FM diacetate. The format is functional, organism-based. The conditions noted are these: variant bovis BCG.
Test [3] deals with Mycobacterium tuberculosis. Description: Induction of nitrous acid production in NRP2 phase Mycobacterium bovis BCG under aerobic condition in presence of DAF-FM diacetate. Format: functional, organism-based. The settings on record: variant bovis BCG. In short, it runs like this: as §1
For test [4], the system named is Mycobacterium tuberculosis. Description: Induction of nitrous acid production in NRP2 phase Mycobacterium bovis BCG at 20 uM by fluorescence quenching measurement in presence of C-PTIO. Format: functional, organism-based. The conditions noted are these: variant bovis BCG. In short, it runs like this:
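BCG cells preloaded with DAF-FM diacetate were treated with 20 μM nitroimidazole in the presence of increasing concentrations of the NO scavenger C-PTIO. NO read as fluorescence. Three independent replicates, error as SD.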

Activity calls are given as the source filed them. The rule behind the calls is not given here.

Consider `O=[N+]([O-])c1cn2c(n1)OC[C@@H](NCc1ccc(OCc3ccc(OC(F)(F)F)cc3)cc1)C2`, for which the Ratio in test [1] is reported as 76.9.
For the compound `O=[N+]([O-])c1cn2c(n1)OC[C@@H](NCCCCc1ccc(OC(F)(F)F)cc1)C2`, the Ratio in test [1] is on record as 71.6.
The same measure, in the same setting: to `O=[N+]([O-])c1cn2c(n1)OC[C@@H](NCCc1ccc(OC(F)(F)F)cc1)C2` belongs 28.7.
Take `O=[N+]([O-])c1cn2c(n1)OC[C@@H](OCc1ccc(OC(F)(F)F)cc1)C2` [PRETOMANID]: the result in test [2] and in test [3] was Active. Moreover, the outcome in test [4] was inactive. For the same compound, the Ratio in test [1] worked out at 12.5.
Turning to `O=[N+]([O-])c1cn2c(n1)OC[C@@H](NCCCc1ccc(OC(F)(F)F)cc1)C2`, in test [1], the Ratio was found to be 60.1.
With `CCCCc1ccc(CN[C@@H]2COc3nc([N+](=O)[O-])cn3C2)cc1`, the Ratio in test [1] turned out to be 4.7.
For the compound `O=[N+]([O-])c1cn2c(n1)NC[C@@H](OCc1ccc(OC(F)(F)F)cc1)C2`, the Ratio in test [1] came out at 4.8.
The same measure, in the same setting: with `O=[N+]([O-])c1cn2c(n1)OC[C@@H](NCc1ccc(OC(F)(F)F)cc1)C2` the figure was 10.1.

The record behind these values is ChEMBL document CHEMBL1154512, “PA-824 kills nonreplicating Mycobacterium tuberculosis by intracellular NO release” (2008).
